Experimental data pooled from the literature.
Compare with care: the assays were run in different laboratories.
Target: Protein kinase C delta type (PRKCD, Homo sapiens, UniProt Q05655)

| SMILES | observed | method | tested at | remaining binding [%] |
| --- | --- | --- | --- | --- |
| CCCOc1ccc([C@@H]2[C@@H](C(=O)O)[C@H](c3ccc4c(c3)OCO4)CN2CC(=O)Nc2c(CC)cccc2CC)cc1 | cell-free assay | competition with immobilised ligand | 1 µM | 100 |
| CN(c1nccc(-c2cnn3ncccc23)n1)C1CC1 | binding | – | 1 µM | 85 |
| Cc1cc(C)c(-n2ccn3nc(-c4cccnc4)cc23)cc1NC(=O)c1cc(C#N)cc(S(F)(F)(F)(F)F)c1 | cell-free assay | competition with immobilised ligand | 0.1 µM | 93.1 |
| FC(F)(F)Oc1cccc(-c2cnc3ccc(-c4ccncc4)nn23)c1 | cell-free assay | competition with immobilised ligand | 5 µM | 71 |
| CN(CCCC(F)(F)F)c1nccc(-c2cnn3ncccc23)n1 | binding | – | 1 µM | 90 |
| O=C(NCCCN1CCOCC1)c1ccc(Nc2nccc(-c3cc4ccccc4s3)n2)cc1 | binding | competition with immobilised ligand | 1 µM | 81 |
| CNC(=O)[C@@H]1CC[C@@H](n2c(-c3ccc4cnccc4c3)nc3ccc(C(=O)NCc4cccc(C(N)=O)c4)cc32)C1 | binding | competition with immobilised ligand | 1 µM | 81 |
| O=C(NCCCN1CCOCC1)c1ccc(Nc2ncc(Cl)c(-c3ccc(Cl)s3)n2)cc1 | binding | competition with immobilised ligand | 1 µM | 81 |
| C[C@@H]1CCN(c2nccc(-c3cnn4ncccc34)n2)C1 | binding | – | 1 µM | 100 |
| COc1ccc2c(O[C@@H]3C[C@H]4C(=O)N[C@]5(C(=O)O)CC5/C=C\CCCCC[C@H](NC(=O)OC5CCCC5)C(=O)N4C3)cc(-c3csc(NC(=O)C(C)C)n3)nc2c1C (stereo partly drawn) | cell-free assay | competition with immobilised ligand | 1 µM | 84 |
| O=C(NCC1CCOCC1)c1n[nH]cc1NC(=O)c1c(F)cccc1F | binding | competition with immobilised ligand | 1 µM | 100 |
| Cc1cc(NC(=O)c2cccc(S(F)(F)(F)(F)F)c2)cc(-n2ccn3nc(-c4cccnc4)cc23)c1 | cell-free assay | competition with immobilised ligand | 1 µM | 95.8 |
| CCN1CCN(Cc2ccc(C(=O)Nc3ccc(C)c(Oc4ccc5c(c4)CC(=O)N5)c3)cc2C(F)(F)F)CC1 | binding | competition with immobilised ligand | 1 µM | 96 |
| COc1ncc2cc3ccccc3nc2c1C#N | cell-free assay | competition with immobilised ligand | 5 µM | 75 |
| Cc1nc(N2CC[C@@H](O)C2)ncc1-c1cc(C(F)(F)F)cc2[nH]ncc12 | cell-free assay | competition with immobilised ligand | 1 µM | 94 |
| Cc1cnn2ncc(-c3ccnc(N(C)C)n3)c2c1 | binding | – | 1 µM | 100 |
| Cc1cnc(Nc2ccc(C(=O)N3CCC(N4CCCC4)CC3)cc2)nc1-c1cc2ccccc2s1 | binding | competition with immobilised ligand | 1 µM | 23 |
| N[C@@H]1CCN(c2nccc(-c3cnn4ncccc34)n2)C1 | binding | – | 1 µM | 96 |
| O=C(N[C@H]1CCCCC/C=C\C2C[C@@]2(C(=O)O)NC(=O)[C@@H]2C[C@@H](Oc3ccncc3)CN2C1=O)OC1CCCC1 (stereo partly drawn) | cell-free assay | competition with immobilised ligand | 1 µM | 100 |
| CC1CCCN1c1nccc(-c2cnn3ncccc23)n1 (stereo not drawn) | binding | – | 1 µM | 100 |
| COc1cnc(Nc2cccc(S(N)(=O)=O)c2)nc1N1CCN(c2ccccc2)C(=O)C1 | binding | competition with immobilised ligand | 1 µM | 100 |
